Experimental data pooled from the literature.
Lines come from different studies, so protocols differ.
Target: Tyrosine-protein kinase receptor UFO (AXL, Homo sapiens, UniProt P30530)

Cc1[nH]c(/C=C2\C(=O)Nc3ccc(F)cc32)c(C)c1C(=O)N[C@H]1CCN(C(=O)N(C)C)C1
remaining activity (enzyme activity; inhibitor; 0.1 µM): 89%

O=C1Nc2ccc(Cl)cc2C1=Cc1cc(Cl)c(O)c(Cl)c1
remaining signal (cell-free assay; 0.5 µM): 106%

CCCOc1ccc([C@H]2[C@H](C(=O)O)[C@@H](c3ccc4c(c3)OCO4)CN2CC(=O)Nc2c(CC)cccc2CC)cc1
remaining binding (cell-free assay; competition with immobilised ligand; 1 µM): 83%

COc1cc2ncnc(Nc3ccc(Oc4ccccc4)cc3C)c2cc1OC
inhibition (enzyme activity; inhibitor; 1 µM): 8%

CCN(CC)CCNC(=O)c1c(C)[nH]c(/C=C2\C(=O)Nc3ccc(Cl)cc32)c1C
remaining activity (enzyme activity; inhibitor; 0.5 µM): 25.2%

CN([C@@H]1CCc2c(CC(=O)O)c3ccccc3n2C1)S(=O)(=O)c1ccc(F)cc1
remaining binding (cell-free assay; competition with immobilised ligand; 1 µM): 100%

O=C(Nc1cnn(-c2csc(C(=O)NC3COC3)c2)c1)Nc1c(F)cccc1Cl
remaining activity (enzyme activity; inhibitor; 5 µM): 73%

CCN(CC)CCNC(=O)c1c(C)[nH]c(/C=C2\C(=O)Nc3ccc(F)cc32)c1C
inhibition (enzyme activity; inhibitor; 10 µM): 94%

COc1cc2nccc(Oc3ccc(NC(=O)c4c5n(n(-c6ccc(F)cc6)c4=O)CCCC5)cc3)c2cc1OC
inhibition (enzyme activity; inhibitor; 0.1 µM): 93%

COc1ccc(C(=O)Nc2sc3c(c2C(N)=O)CCCC3)cc1OC
remaining activity (enzyme activity; inhibitor; 0.5 µM): 84.4%

CC(=O)N1CCC(c2ccc(C(=O)NC(=N)N)cc2C(F)(F)F)CC1
remaining binding (cell-free assay; competition with immobilised ligand; 1 µM): 100%

O=c1c2ccccc2[nH]c(=S)n1CCN1CCC(=C(c2ccc(F)cc2)c2ccc(F)cc2)CC1
remaining activity (enzyme activity; inhibitor; 0.5 µM): 91.7%

CC(C)(O)[C@H]1CC[C@H](Nc2ccc3ncc(-c4cccc(C(F)(F)F)c4)n3n2)CC1
remaining activity (enzyme activity; inhibitor; 1 µM): 78%

CCN(CC)CCNC(=O)c1c(C)[nH]c(/C=C2\C(=O)Nc3ccc(F)cc32)c1C
remaining activity (enzyme activity; inhibitor; 0.1 µM): 41%

CNC(=O)Nc1ccc2c(c1)[C@@]1(CC2)OC(=O)N(CC(=O)N(Cc2ccc(F)cc2)[C@@H](C)C(F)(F)F)C1=O
remaining binding (cell-free assay; competition with immobilised ligand; 1 µM): 67%

CC(C)(C)c1nc(-c2cccc(NS(=O)(=O)c3c(F)cccc3F)c2F)c(-c2ccnc(N)n2)s1
remaining activity (enzyme activity; inhibitor; radiometric; 1 µM): 75%

Cc1ccc(C(=O)NCc2ccsc2)cc1C#Cc1cn(C(C)C)c2ncnc(N)c12
activity vs control (enzyme activity; inhibitor; 1 µM): 72%

COc1cc2nccc(Oc3ccc(NC(=S)NC(=O)c4ccccc4C)cc3)c2cc1OC
remaining activity (enzyme activity; inhibitor; 0.5 µM): 80.4%

Cc1ccc(C(=O)Nc2ccc(CN3CCN(C)CC3)c(C(F)(F)F)c2)cc1C#Cc1cnc2cccnn12
remaining activity (enzyme activity; 23.5 nM): 45%

CS(=O)(=O)N1CCCC(NC(=O)[C@H](CCC2CCCCC2)NC(=O)c2ccc(CNc3ncnc4c3nnn4-c3ccccc3)cc2)C1 (some centres unmarked)
remaining binding (cell-free assay; competition with immobilised ligand; 0.1 µM): 79%

CNC(=O)c1cc(Oc2ccc(NC(=O)Nc3ccc(Cl)c(C(F)(F)F)c3)cc2)ccn1
inhibition (enzyme activity; inhibitor; 0.3 µM): 3%

O=c1cc(-c2cccc3c2Sc2ccccc2S3)oc(N2CCOCC2)c1
remaining activity (enzyme activity; inhibitor; 0.5 µM): 106%

C=CC(=O)Nc1cc(Nc2nccc(Nc3cc(Cl)c(F)cc3C(C)(C)O)n2)c(OC)cc1N1CC[C@@H](N(C)C)C1
inhibition (enzyme activity; inhibitor; 1 µM): 16%

Cc1cc(NC(=O)c2cccc3cc(-c4cccc5[nH]nc(N)c45)ccc23)ccc1F
activity vs control (enzyme activity; inhibitor; 0.1 µM): 113%

CNCc1ccc(-c2cc(-c3nc(-c4ccc(S(=O)(=O)C(C)C)cc4)cnc3N)on2)cc1
inhibition (enzyme activity; inhibitor; 0.4 µM): 27%

CN(C)C(=O)Cn1cc(-c2nc([C@@](C)(c3ccc(-c4cnc(N)nc4)cc3)C3CC3)no2)cn1
remaining binding (cell-free assay; competition with immobilised ligand; 1 µM): 98%

CN1CC(Oc2cnc(C#N)cc2-c2ccn3nc(NC(=O)C4CC4)cc3c2)C1
inhibition (enzyme activity; inhibitor; 1 µM): -5%

Cc1ccc(NC(=O)c2ccc(C)c(C(F)(F)F)c2)cc1C#Cc1nn(C2CCC(O)CC2)c2ncnc(N)c12 (centres unmarked)
remaining signal (cell-free assay; 10 µM): 56%

COc1ccc2cc(OCC3(C(=O)O)CN(C(=O)c4ccc(F)cc4)C3)ccc2c1
remaining binding (cell-free assay; competition with immobilised ligand; 1 µM): 100%

CCCOc1ccc(OC)c(F)c1C(=O)c1ccc(C(=O)N[C@@H]2CNC[C@H]2NC(=O)c2ccc3[nH]ncc3c2)cc1
remaining activity (enzyme activity; inhibitor; 10 µM): 23%

O=C(Nc1cccnn1)N1CCC(=Cc2cccc(Oc3ccc(C(F)(F)F)cn3)c2)CC1
remaining binding (cell-free assay; competition with immobilised ligand; 1 µM): 100%

Cc1ccc(Nc2nccc(N(C)c3ccc4c(C)n(C)nc4c3)n2)cc1S(N)(=O)=O
remaining signal (cell-free assay; 0.5 µM): 78.1%
